Converted amounts (≈) assume the structure as drawn. The source made the active and inactive calls.
Experiments:
SK-MEL-2 [1] = assay: Effective dose required for inhibitory activity against SK-MEL-2 human tumor cell line.; assay type: functional; conditions: read-out: ED50 (the source's name)
Outline: (§1)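 Human tumor lines were grown in RPMI-1640 with 25 mM HEPES, 0.25% sodium bicarbonate, 10% FBS and 100 µg/mL kanamycin. KB-VIN is a vincristine-resistant KB subline, and PTX10 is a 1A9 subline with mutated β-tubulin. Trypsinized cells (1500–7500/well) got compound from DMSO stock for 3 days continuous. Cells were fixed with cold 50% TCA, stained with 0.4% SRB, and read at 562 nm. ED50 is the 50% growth-reduction concentration; not active means ≤5% inhibition at the top concentration.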

CAKI-1 [2] = assay: Effective dose required for inhibitory activity against CAK1 human tumor cell line; assay type: functional; conditions: read-out: ED50 (the source's name); outline: as §1
MCF7 [3] = assay: Effective dose required for inhibitory activity against MCF-7 human tumor cell line.; assay type: functional; conditions: read-out: ED50 (the source's name); outline: as §1
HCT-8 = assay: Effective dose required for inhibitory activity against HCT-8 human tumor cell line.; assay type: functional; conditions: read-out: ED50 (the source's name); outline: as §1
A549 [4] = assay: Effective dose required for inhibitory activity against A549 human tumor cell line.; assay type: functional; conditions: read-out: ED50 (the source's name); outline: as §1
1A9/ptx-10 [5] = assay: Effective dose required for inhibitory activity against PTX10 human tumor cell line; assay type: functional; conditions: read-out: ED50 (the source's name); outline: as §1
KB [6] = assay: Effective dose required for inhibitory activity against KB-VIN human tumor cell line.; assay type: functional; conditions: read-out: ED50 (the source's name); outline: as §1
KB [7] = assay: Effective dose required for inhibitory activity against KB human tumor cell line.; assay type: functional; conditions: read-out: ED50 (the source's name); outline: as §1
PC-3 [8] = assay: Effective dose required for inhibitory activity against PC-3 human tumor cell line.; assay type: functional; conditions: read-out: ED50 (the source's name); outline: as §1
1A9 [9] = assay: Percent inhibition against 1A9 human tumor cell line at <0.00008 ug/mL; assay type: functional
HOS [10] = assay: Effective dose required for inhibitory activity against HOS human tumor cell line.; assay type: functional; conditions: read-out: ED50 (the source's name); outline: as §1
1A9 [11] = assay: Effective dose required for inhibitory activity against 1A9 human tumor cell line.; assay type: functional; conditions: read-out: ED50 (the source's name); outline: as §1
HOS [12] = assay: Effective dose required for inhibitory activity against HOS human tumor cell line; Not active; assay type: functional, cell-based; outline: as §1
1A9/ptx-10 [13] = assay: Percent inhibition against PTX10 human tumor cell line at >10 ug/mL; assay type: functional
A549 [14] = assay: Effective dose required for inhibitory activity against A549 human tumor cell line; Not active; assay type: functional, cell-based; outline: as §1
MCF7 [15] = assay: Percent inhibition against MCF-7 human tumor cell line at <5 ug/mL; assay type: functional
CAKI-1 [16] = assay: Effective dose required for inhibitory activity against CAK1 human tumor cell line; Not active; assay type: functional, cell-based; outline: as §1
1A9 [17] = assay: Percent inhibition against 1A9 human tumor cell line at >10 ug/mL; assay type: functional
SK-MEL-2 [18] = assay: Effective dose required for inhibitory activity against SK-MEL-2 human tumor cell line; Not active; assay type: functional, cell-based; outline: as §1
1A9 [19] = assay: Percent inhibition against 1A9 human tumor cell line at 0.10 ug/mL; assay type: functional
Outline: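 Human ovarian 1A9 cells grown in RPMI-1640 with 25 mM HEPES, 0.25% sodium bicarbonate, 10% FBS and 100 µg/mL kanamycin. Freshly trypsinized cells seeded at 1500–7500/well; compound added from DMSO-diluted stock; 3-day continuous exposure. Cells fixed with cold 50% TCA, stained with 0.4% SRB, dye solubilized, A562 read. Percent growth inhibition given where <50% at highest concentration.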

PC-3 [20] = assay: Effective dose required for inhibitory activity against PC-3 human tumor cell line; Not active; assay type: functional, cell-based; outline: as §1

**Q.** Which EC50 (SK-MEL-2 [1]) does the source give for `CCCCCCCCCC[C@@H](O)[C@@H]1CC[C@@H]([C@@H]2CC[C@@H]([C@H](O)CCCCCCCCCC(O)CC3=CC(C)OC3=O)O2)O1` (some centres not stated) [BULLATACIN] here?
**A.** 17.1 µg/mL (≈ 28.1 µM)

**Q.** And the EC50 (CAKI-1 [2])?
**A.** 16.8 µg/mL (≈ 27.6 µM)

**Q.** What about the EC50 (MCF7 [3]) of the same molecule?
**A.** 8.4 µg/mL (≈ 13.8 µM)

**Q.** What about the EC50 (HCT-8) of the same molecule?
**A.** 14.9 µg/mL (≈ 24.5 µM)

**Q.** What about the EC50 (A549 [4]) of the same molecule?
**A.** 13.3 µg/mL (≈ 21.8 µM)

**Q.** And the EC50 (1A9/ptx-10 [5])?
**A.** 8 µg/mL (≈ 13.1 µM)

**Q.** And the EC50 (KB [6])?
**A.** 16.1 µg/mL (≈ 26.4 µM)

**Q.** And the EC50 (KB [7])?
**A.** 10 µg/mL (≈ 16.4 µM)

**Q.** And the EC50 (PC-3 [8])?
**A.** 14.3 µg/mL (≈ 23.5 µM)

**Q.** What about the Inhibition (1A9 [9]) of the same molecule?
**A.** 55%

**Q.** What about the EC50 (HOS [10]) of the same molecule?
**A.** 11.9 µg/mL (≈ 19.5 µM)

**Q.** `CCCCCCCCCCCC[C@@H](O)[C@H]1CC[C@H]([C@H](O)CCCCCCCCCC[C@@H](O)CC2=C[C@H](C)OC2=O)O1` [MURISOLIN] was tested. Which EC50 (SK-MEL-2 [1]) did it give?
**A.** > 20 µg/mL

**Q.** What about the EC50 (1A9 [11]) of the same molecule?
**A.** 0.96 µg/mL (≈ 1.65 µM)

**Q.** What about the EC50 (CAKI-1 [2]) of the same molecule?
**A.** > 20 µg/mL

**Q.** And the EC50 (MCF7 [3])?
**A.** > 20 µg/mL

**Q.** What about the NA (HOS [12]) of the same molecule?
**A.** inactive

**Q.** And the EC50 (HCT-8)?
**A.** > 20 µg/mL

**Q.** And the EC50 (KB [6])?
**A.** > 20 µg/mL

**Q.** And the EC50 (KB [7])?
**A.** > 20 µg/mL

**Q.** And the Inhibition (1A9/ptx-10 [13])?
**A.** 21%

**Q.** What about the NA (A549 [14]) of the same molecule?
**A.** inactive

**Q.** What about the EC50 (PC-3 [8]) of the same molecule?
**A.** > 20 µg/mL

**Q.** What does the source list for `CCCCCCCCCCCC[C@@H](O)[C@H]1CC[C@H]([C@H](O)CCCC[C@H](O)CCCCC[C@@H](O)CC2=CC(C)OC2=O)O1` (some centres not stated) [ANNONACIN]?
**A.** EC50 (SK-MEL-2 [1]): 13.8 µg/mL (≈ 23.1 µM); EC50 (1A9 [11]): 0.07 µg/mL (≈ 0.117 µM); EC50 (CAKI-1 [2]): 9.8 µg/mL (≈ 16.4 µM); Inhibition (MCF7 [15]): 62%; EC50 (HCT-8): 7.9 µg/mL (≈ 13.2 µM); EC50 (A549 [4]): 7.8 µg/mL (≈ 13.1 µM); EC50 (1A9/ptx-10 [5]): 6 µg/mL (≈ 10.1 µM); EC50 (KB [6]): 10.3 µg/mL (≈ 17.3 µM); EC50 (KB [7]): 7.5 µg/mL (≈ 12.6 µM); EC50 (PC-3 [8]): 8.2 µg/mL (≈ 13.7 µM); EC50 (HOS [10]): 8.2 µg/mL (≈ 13.7 µM)

**Q.** For `CCCCC/C=C\CCC(O)C(O)CCCC[C@@H](O)[C@@H]1CC[C@@H](CCCCCCCCCCCCC2=C[C@H](C)OC2=O)O1` (some centres not stated), which NA (CAKI-1 [16]) is on record?
**A.** inactive

**Q.** What about the EC50 (MCF7 [3]) of the same molecule?
**A.** > 20 µg/mL

**Q.** What about the Inhibition (1A9 [17]) of the same molecule?
**A.** 39%

**Q.** What about the NA (HOS [12]) of the same molecule?
**A.** inactive

**Q.** What about the EC50 (HCT-8) of the same molecule?
**A.** > 20 µg/mL

**Q.** And the EC50 (KB [6])?
**A.** > 20 µg/mL

**Q.** What about the EC50 (KB [7]) of the same molecule?
**A.** > 20 µg/mL

**Q.** And the NA (SK-MEL-2 [18])?
**A.** inactive

**Q.** And the Inhibition (1A9/ptx-10 [13])?
**A.** 13%

**Q.** And the NA (A549 [14])?
**A.** inactive

**Q.** What about the EC50 (PC-3 [8]) of the same molecule?
**A.** > 20 µg/mL

**Q.** What does the source list for `CCCCCCCCC[C@H](O)[C@@H]1CC[C@H]([C@H]2CC[C@@H](CCCCCCCCCC[C@H](O)CC3=C[C@H](C)OC3=O)O2)O1`?
**A.** inhibition at 0.1 µg/mL (1A9 [19]): 47%; NA (CAKI-1 [16]): inactive; EC50 (MCF7 [3]): > 20 µg/mL; EC50 (HCT-8): > 20 µg/mL; EC50 (A549 [4]): > 20 µg/mL; EC50 (KB [6]): > 20 µg/mL; EC50 (KB [7]): > 20 µg/mL; NA (SK-MEL-2 [18]): inactive; Inhibition (1A9/ptx-10 [13]): 23%; EC50 (PC-3 [8]): > 20 µg/mL; EC50 (HOS [10]): > 20 µg/mL

**Q.** For `CCCCCCCCCCCC[C@@H](O)[C@H]1CC[C@H]([C@H](O)CCCCCCCCCCCCC2=C[C@H](C)OC2=O)O1` [REL-SOLAMIN], which EC50 (1A9 [11]) is on record?
**A.** 7.8 µg/mL (≈ 13.8 µM)

**Q.** And the NA (CAKI-1 [16])?
**A.** inactive

**Q.** What about the EC50 (MCF7 [3]) of the same molecule?
**A.** > 20 µg/mL

**Q.** And the EC50 (HCT-8)?
**A.** > 20 µg/mL

**Q.** What about the EC50 (A549 [4]) of the same molecule?
**A.** > 20 µg/mL

**Q.** What about the NA (PC-3 [20]) of the same molecule?
**A.** inactive

**Q.** What about the EC50 (KB [6]) of the same molecule?
**A.** > 20 µg/mL

**Q.** What about the EC50 (KB [7]) of the same molecule?
**A.** > 20 µg/mL

**Q.** What about the NA (SK-MEL-2 [18]) of the same molecule?
**A.** inactive

**Q.** And the Inhibition (1A9/ptx-10 [13])?
**A.** 18%

**Q.** What about the EC50 (HOS [10]) of the same molecule?
**A.** > 20 µg/mL

**Q.** For `CCCCCCCCCCCC[C@H](O)[C@@H]1CC[C@@H]([C@@H](O)CCCCCCC(O)CCCCC[C@@H](O)CC2=C[C@H](C)OC2=O)O1` (some centres not stated) [ANNOMONTACIN], which EC50 (SK-MEL-2 [1]) is on record?
**A.** 14.1 µg/mL (≈ 22.6 µM)

**Q.** And the EC50 (1A9 [11])?
**A.** 0.078 µg/mL (≈ 0.125 µM)

**Q.** And the EC50 (CAKI-1 [2])?
**A.** 15.3 µg/mL (≈ 24.5 µM)

**Q.** What about the Inhibition (MCF7 [15]) of the same molecule?
**A.** 51%

**Q.** And the EC50 (HCT-8)?
**A.** 13.7 µg/mL (≈ 21.9 µM)

**Q.** And the EC50 (A549 [4])?
**A.** 11.8 µg/mL (≈ 18.9 µM)

**Q.** What about the EC50 (1A9/ptx-10 [5]) of the same molecule?
**A.** 6.8 µg/mL (≈ 10.9 µM)

**Q.** And the EC50 (KB [6])?
**A.** 13.7 µg/mL (≈ 21.9 µM)

**Q.** What about the EC50 (KB [7]) of the same molecule?
**A.** 9.2 µg/mL (≈ 14.7 µM)

**Q.** What about the EC50 (PC-3 [8]) of the same molecule?
**A.** 9.2 µg/mL (≈ 14.7 µM)

**Q.** What about the EC50 (HOS [10]) of the same molecule?
**A.** 14.1 µg/mL (≈ 22.6 µM)
